Experimental data: ChEMBL document CHEMBL2384917, “Design, synthesis and biological evaluation of novel 3,4,5-trisubstituted aminothiophenes as inhibitors of p53-MDM2 interaction. Part 1” (Bioorg Med Chem, 2013); call rule not given here

Legend:
[1] = tested on: PC-3; experiment: Cytotoxicity against human p53-null PC3 cells assessed as growth inhibition after 72 hrs by SRB assay; type: functional, cell-based; conditions: PC-3, 72 h
Summary of the method: (§1)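 Cells seeded in 96-well plates, cultured overnight, then exposed to serial compound concentrations for 72 h. Fixed with 10% (w/v) TCA at 4 °C for 1 h, stained 30 min with 0.4% SRB in 1% acetic acid, washed with 1% acetic acid, bound dye dissolved in 10 mmol unbuffered Tris base, absorbance read at 515 nm. Inhibition calculated relative to untreated control wells; IC50 derived.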

[2] = tested on: A549; experiment: Cytotoxicity against human A549 cells expressing wild type p53 assessed as growth inhibition after 72 hrs by SRB assay; type: functional, cell-based; conditions: A549, 72 h; summary of the method: as §1
[3] = tested on: A549; experiment: Selectivity ratio of IC50 for human p53-null PC3 cells to IC50 for human A549 cells expressing wild type p53; type: functional
[4] = molecular target: Tumour suppressor p53/oncoprotein Mdm2 (Homo sapiens, UniProt Q00987); experiment: (§2) Inhibition of p53-MDM2 (unknown origin) interaction expressed in Escherichia coli BL-21 (DE3) after 1 hr by fluorescence polarization assay
[5] = molecular target: Tumour suppressor p53/oncoprotein Mdm2 (Homo sapiens, UniProt P04637+Q00987); experiment: as §2
Tumour suppressor p53/oncoprotein Mdm2 (Homo sapiens, UniProt P04637+Q00987), sequence (P04637 whole entry): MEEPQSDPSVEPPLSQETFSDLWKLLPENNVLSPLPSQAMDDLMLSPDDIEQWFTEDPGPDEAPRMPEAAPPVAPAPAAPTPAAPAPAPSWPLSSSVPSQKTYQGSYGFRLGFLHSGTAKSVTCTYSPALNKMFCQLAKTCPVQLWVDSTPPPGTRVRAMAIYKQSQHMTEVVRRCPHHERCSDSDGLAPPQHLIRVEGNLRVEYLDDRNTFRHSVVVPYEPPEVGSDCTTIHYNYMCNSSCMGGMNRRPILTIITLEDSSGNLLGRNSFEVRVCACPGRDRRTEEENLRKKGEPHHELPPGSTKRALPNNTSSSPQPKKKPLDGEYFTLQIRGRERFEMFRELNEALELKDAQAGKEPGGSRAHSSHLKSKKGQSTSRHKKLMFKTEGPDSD
Tumour suppressor p53/oncoprotein Mdm2 (Homo sapiens, UniProt P04637+Q00987), sequence (Q00987 whole entry): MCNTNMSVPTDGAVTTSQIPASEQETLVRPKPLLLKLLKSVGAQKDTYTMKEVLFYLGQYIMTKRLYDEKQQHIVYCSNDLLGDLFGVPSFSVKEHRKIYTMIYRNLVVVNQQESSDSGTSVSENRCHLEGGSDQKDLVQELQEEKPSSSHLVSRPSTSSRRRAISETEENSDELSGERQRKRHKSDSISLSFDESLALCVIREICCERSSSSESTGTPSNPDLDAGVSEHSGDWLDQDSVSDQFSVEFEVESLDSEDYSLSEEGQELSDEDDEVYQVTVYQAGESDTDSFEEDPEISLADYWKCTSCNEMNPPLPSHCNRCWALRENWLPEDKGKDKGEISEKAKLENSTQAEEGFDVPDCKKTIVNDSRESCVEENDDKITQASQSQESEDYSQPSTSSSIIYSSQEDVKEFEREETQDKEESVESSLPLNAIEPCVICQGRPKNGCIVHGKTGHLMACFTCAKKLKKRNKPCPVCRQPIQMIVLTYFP

Tumour suppressor p53/oncoprotein Mdm2 (Homo sapiens, UniProt Q00987), sequence (P04637 whole entry): as the sequence (P04637 whole entry) above
Tumour suppressor p53/oncoprotein Mdm2 (Homo sapiens, UniProt Q00987), sequence (Q00987 whole entry): as the sequence (Q00987 whole entry) above

CN1CCN(C(=O)c2c(N)sc(-c3ccc(Cl)cc3)c2-c2ccc(Cl)cc2)CC1
IC50 [1]: 13.1 µM | IC50 [2]: 0.59 µM | Ratio IC50 [3]: 22 | Ki [4]: 1.52 µM

CC1CN(C(=O)c2c(N)sc(-c3ccc(Cl)cc3)c2-c2ccc(Cl)cc2)CCN1 (configuration not stated)
IC50 [1]: 7.21 µM | IC50 [2]: 4.93 µM | Ki [4]: 17.7 µM

CCCCNC(=O)c1c(N)sc(-c2ccc(Cl)cc2)c1-c1ccc(Cl)cc1
IC50 [1]: 17.8 µM | IC50 [2]: 8.17 µM | Ki [4]: 0.55 µM

CC(C)CNC(=O)c1c(N)sc(-c2ccc(Cl)cc2)c1-c1ccc(Cl)cc1
IC50 [1]: 21 µM | Ki [4]: 4.13 µM

CC(C)(C)NC(=O)c1c(N)sc(-c2ccc(Cl)cc2)c1-c1ccc(Cl)cc1
IC50 [1]: 15.1 µM | IC50 [2]: 8.85 µM | Ki [4]: 0.81 µM

Nc1sc(-c2ccc(Cl)cc2)c(-c2ccc(Cl)cc2)c1C(=O)Nc1ccccc1
IC50 [1]: > 50 µM | IC50 [2]: 25 µM | Ki [4]: > 50 µM

Nc1sc(-c2ccc(Cl)cc2)c(-c2ccc(Cl)cc2)c1C(=O)NCc1ccccc1
IC50 [1]: 31.8 µM | IC50 [2]: 16.3 µM | Ki [4]: 0.15 µM

COc1ccc(CNC(=O)c2c(N)sc(-c3ccc(Cl)cc3)c2-c2ccc(Cl)cc2)cc1
IC50 [1]: 29.5 µM | IC50 [2]: 18.2 µM | Ki [4]: 0.64 µM

CC(=O)Nc1sc(-c2ccc(Cl)cc2)c(-c2ccc(Cl)cc2)c1C(=O)N1CCCCC1
IC50 [1]: 10.3 µM | IC50 [2]: 6.01 µM | Ki [4]: 3.57 µM

O=C(CCN1CCOCC1)Nc1sc(-c2ccc(Cl)cc2)c(-c2ccc(Cl)cc2)c1C(=O)N1CCCCC1
IC50 [1]: > 25 µM | IC50 [2]: > 25 µM | Ki [5]: Not Active

CS(=O)(=O)Nc1sc(-c2ccc(Cl)cc2)c(-c2ccc(Cl)cc2)c1C(=O)NC1CC1
Ki [4]: > 50 µM

CCOC(=O)Nc1sc(-c2ccc(Cl)cc2)c(-c2ccc(Cl)cc2)c1C(=O)NC1CC1
IC50 [1]: 27.6 µM | IC50 [2]: 39.8 µM | Ki [5]: Not Active

O=C(NCCN1CCOCC1)Nc1sc(-c2ccc(Cl)cc2)c(-c2ccc(Cl)cc2)c1C(=O)NC1CC1
Ki [5]: Not Active

CCN(CC)CCNC(=O)Nc1sc(-c2ccc(Cl)cc2)c(-c2ccc(Cl)cc2)c1C(=O)NC1CC1
Ki [5]: Not Active

COC(=O)c1c(N)sc(-c2ccc(Cl)cc2)c1-c1ccc(Cl)cc1
Ki [4]: 1.52 µM

Nc1sc(-c2ccc(Cl)cc2)c(-c2ccc(Cl)cc2)c1C(=O)NC1CC1
Ki [4]: 0.54 µM

Nc1sc(-c2ccc(Cl)cc2)c(-c2ccc(Cl)cc2)c1C(=O)NC1CCC1
IC50 [1]: 24.8 µM | IC50 [2]: 12.5 µM | Ki [4]: 1.12 µM

Nc1sc(-c2ccc(Cl)cc2)c(-c2ccc(Cl)cc2)c1C(=O)NC1CCCC1
IC50 [1]: 21.2 µM | IC50 [2]: 6.79 µM | Ki [4]: 0.54 µM

Nc1sc(-c2ccc(Cl)cc2)c(-c2ccc(Cl)cc2)c1C(=O)NC1CCCCC1
Ki [4]: 0.23 µM

Nc1sc(-c2ccc(Cl)cc2)c(-c2ccc(Cl)cc2)c1C(=O)NC1CCC(O)CC1 (configuration not stated)
IC50 [1]: 5.67 µM | IC50 [2]: 0.25 µM | Ratio IC50 [3]: 22 | Ki [4]: 0.99 µM

Nc1sc(-c2ccc(Cl)cc2)c(-c2ccc(Cl)cc2)c1C(=O)N1CCCC1
Ki [4]: 0.74 µM

Nc1sc(-c2ccc(Cl)cc2)c(-c2ccc(Cl)cc2)c1C(=O)N1CCCCC1
IC50 [1]: 14.3 µM | IC50 [2]: 4.62 µM | Ki [4]: 1.21 µM

CC1CCN(C(=O)c2c(N)sc(-c3ccc(Cl)cc3)c2-c2ccc(Cl)cc2)CC1
IC50 [1]: 5.75 µM | IC50 [2]: 1.75 µM | Ki [4]: 0.8 µM

Nc1sc(-c2ccc(Cl)cc2)c(-c2ccc(Cl)cc2)c1C(=O)N1CCCCC1=O
IC50 [1]: 4.94 µM | IC50 [2]: 1.82 µM | Ki [4]: 1.55 µM

Nc1sc(-c2ccc(Cl)cc2)c(-c2ccc(Cl)cc2)c1C(=O)N1CCC(=O)CC1
IC50 [1]: 1.34 µM | IC50 [2]: 2.01 µM | Ki [4]: 2.19 µM

Nc1sc(-c2ccc(Cl)cc2)c(-c2ccc(Cl)cc2)c1C(=O)N1CCC(=O)CC1=O
IC50 [1]: 9.23 µM | IC50 [2]: 4.09 µM | Ki [4]: 3.52 µM

Nc1sc(-c2ccc(Cl)cc2)c(-c2ccc(Cl)cc2)c1C(=O)N1CCOCC1
IC50 [1]: 11.7 µM | IC50 [2]: 1.87 µM | Ratio IC50 [3]: 6 | Ki [4]: 0.43 µM

Nc1sc(-c2ccc(Cl)cc2)c(-c2ccc(Cl)cc2)c1C(=O)N1CCNCC1
IC50 [1]: 2.71 µM | IC50 [2]: 1.02 µM | Ki [4]: 6.81 µM
